Data reported in ChEMBL document CHEMBL1134663, “Investigation of 5-nitrofuran derivatives: synthesis, antibacterial activity, and quantitative structure-activity relationships” (J Med Chem, 2001).

How the values were obtained:
[1] = test system: Staphylococcus aureus; test: Activity against gram-positive Staphylococcus aureus strain ATCC 25923 bacteria; format: functional, organism-based; conditions: read-out: Log 1/IC50 (converted)
Procedure, shortened: (§1)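 Sequential broth macrodilution. S. aureus was grown in TSB at 37 °C and C. crescentus in PYE (peptone, yeast extract, 0.8 mM MgSO4, 0.5 mM CaCl2) at 30 °C. Inoculum was an 8 h exponential culture diluted to about 2 × 10^5 bacteria/mL and added 1:1 to 2-fold serial dilutions. Incubation was 12 h (S. aureus) or 20 h (C. crescentus). Growth was read at A600, and the 50% growth inhibition concentration is reported as log(1/IC50), µmol/mL.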

[2] = test system: Caulobacter vibrioides; test: Compound was tested against gram-negative Caulobacter crescentus, strain NA 1000 bacteria; format: functional, organism-based; conditions: read-out: Log 1/IC50 (converted); procedure, shortened: as §1

Structure (SMILES)	IC50 [1] [mM]	IC50 [2] [mM]
N#Cc1ccc2c(c1)C(=O)/C(=C/c1ccc([N+](=O)[O-])o1)O2	3.16	4.57
COc1ccc2c(c1)C(=O)/C(=C/c1ccc([N+](=O)[O-])o1)O2	0.151	1.05
Cc1ccc2c(c1)C(=O)/C(=C/c1ccc([N+](=O)[O-])o1)O2	0.115	1.26
CCCc1ccc2c(c1)C(=O)/C(=C/c1ccc([N+](=O)[O-])o1)O2	0.447	3.09
CCc1ccc2c(c1)C(=O)/C(=C/c1ccc([N+](=O)[O-])o1)O2	0.447	2.75
O=C1/C(=C/c2ccc([N+](=O)[O-])o2)Oc2ccccc21	0.302	1.29
O=C1/C(=C/c2ccc([N+](=O)[O-])o2)Oc2ccc(Br)cc21	0.661	3.16
CC(=O)Oc1ccc([N+](=O)[O-])cc1C(=O)/C=C/c1ccc([N+](=O)[O-])o1	16.2	14.8
O=C1/C(=C/c2ccc([N+](=O)[O-])o2)Oc2ccc(Cl)cc21	0.575	5.25
O=C1/C(=C/c2ccc([N+](=O)[O-])o2)Oc2ccc([N+](=O)[O-])cc21	3.98	11.7

Results, then the molecule that gave them:

IC50 [1] [mM]	IC50 [2] [mM]	Structure (SMILES)
10	50.1	CC(=O)Oc1ccc(Cl)cc1C(=O)/C=C/c1ccc([N+](=O)[O-])o1
3.98		CCc1ccc(OC(C)=O)c(C(=O)/C=C/c2ccc([N+](=O)[O-])o2)c1
11.7		O=C(/C=C/c1ccc([N+](=O)[O-])o1)c1cc(Cl)ccc1O
15.8		CCc1ccc(O)c(C(=O)/C=C/c2ccc([N+](=O)[O-])o2)c1
6.92	42.7	CC(=O)Oc1ccccc1C(=O)/C=C/c1ccc([N+](=O)[O-])o1
7.24	64.6	O=C(/C=C/c1ccc([N+](=O)[O-])o1)c1ccccc1O
4.79		CC(=O)Oc1ccc(C)cc1C(=O)/C=C/c1ccc([N+](=O)[O-])o1
6.61		Cc1ccc(O)c(C(=O)/C=C/c2ccc([N+](=O)[O-])o2)c1
17	14.8	O=C(/C=C/c1ccc([N+](=O)[O-])o1)c1cc([N+](=O)[O-])ccc1O
